# From paper PMC9037808 (RSC Advances, 2021)
# Read-outs that look alike come from different tables or passages of the source.
# Key:
# Type in all cases: cell-based
# HeLa [1] = experiment: Apoptosis, Muse Annexin V & Dead cell kit, HeLa; conditions: IC50 dose (12.59 μM 4a, 11.26 μM 7b), 24 h; untreated 8.05%
# NCI-H520 [2] = experiment: MTT cytotoxicity assay, NCI-H520; conditions: read-out: IC50, NCI-H520
# Summary of the method: (§1)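 Cells were grown at 37 °C in 5% CO2: HeLa and NRK-52E in DMEM, NCI-H520 in RPMI, each with 10% heat-inactivated FBS plus penicillin/streptomycin/amphotericin B. They were seeded at 10^4 cells/well in triplicate and left 24 h. Test compound (5–300 μM) was added for 24 h, then removed with a PBS wash. MTT was added for 3 h, formazan dissolved in DMSO, and A570 read. IC50 came from nonlinear regression of survival curves, shown as mean ± SE of triplicate independent analyses.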
# HeLa [3] = experiment: MTT cytotoxicity assay, HeLa; conditions: read-out: IC50, HeLa
# Summary of the method: as §1
# NCI-H520 [4] = experiment: Apoptosis, Muse Annexin V & Dead cell kit, NCI-H520; conditions: IC50 dose; untreated 7.15%
# NRK-52E = experiment: MTT cytotoxicity assay, NRK-52E; conditions: read-out: IC50, NRK-52E, 24 h treatment, normal rat kidney epithelial cell line
# Summary of the method: as §1
# [5] = MTT, 24 h treatment, mean of three independent experiments
SMILES,"IC50 (NCI-H520 [2]; Homo sapiens, NCI-H520, 24 h)","IC50 (HeLa [3]; Homo sapiens, HeLa, 24 h)",also measured
"CCn1c2ccccc2c2cc(C3CC(c4cc5ccccc5oc4=O)=NN3C(N)=O)ccc21 (stereo not drawn) [Compound 4a, 5-(9-Ethyl-9H-carbazol-3-yl)-3-(2-oxo-2H-chromen-3-yl)-4,5-dihydro-1H-pyrazole-1-carboxamide]",11.3 ± 0.45 µM,12.59 ± 0.1 µM,"apoptotic cells, HeLa (HeLa [1]): 25.5%; apoptotic cell death, NCI-H520 (NCI-H520 [4]): 18%"
"CCn1c2ccccc2c2cc(C3CC(c4cc5ccccc5oc4=O)=NN3c3ccccc3)ccc21 (stereo not drawn) [Compound 5a, 3-(5-(9-Ethyl-9H-carbazol-3-yl)-1-phenyl-4,5-dihydro-1H-pyrazol-3-yl)-2H-chromen-2-one]",81.2 ± 1.46 µM,92.5 ± 4.25 µM,
"CCn1c2ccccc2c2cc(/C=C/C(=O)c3cc4c(ccc5ccccc54)oc3=O)ccc21 [Compound 3c, (E)-2-(3-(9-Ethyl-9H-carbazol-3-yl)acryloyl)-3H-benzo[f]chromen-3-one]",133 ± 4.75 µM,142 ± 7.77 µM,
"CCn1c2ccccc2c2cc(C3CC(c4cc5cccc(OC)c5oc4=O)=NN3c3ccc(C)cc3)ccc21 (stereo not drawn) [Compound 6b, 3-(5-(9-Ethyl-9H-carbazol-3-yl)-1-(p-tolyl)-4,5-dihydro-1H-pyrazol-3-yl)-8-methoxy-2H-chromen-2-one]",30 ± 0.33 µM,30.8 ± 0.5 µM,
"CCn1c2ccccc2c2cc(C3CC(c4cc5ccccc5oc4=O)=NN3c3cccc(Cl)c3)ccc21 (stereo not drawn) [Compound 7a, 3-(1-(3-Chlorophenyl)-5-(9-ethyl-9H-carbazol-3-yl)-4,5-dihydro-1H-pyrazol-3-yl)-2H-chromen-2-one]",14.3 ± 0.21 µM,33.4 ± 0.64 µM,
"CCn1c2ccccc2c2cc(C3CC(c4cc5c(ccc6ccccc65)oc4=O)=NN3c3ccc(C)cc3)ccc21 (stereo not drawn) [Compound 6c, 2-(5-(9-Ethyl-9H-carbazol-3-yl)-1-(p-tolyl)-4,5-dihydro-1H-pyrazol-3-yl)-3H-benzo[f] chromen-3-one]",61.7 ± 1.48 µM,57.5 ± 1.32 µM,
"CCn1c2ccccc2c2cc(C3CC(c4cc5cccc(OC)c5oc4=O)=NN3C(N)=O)ccc21 (stereo not drawn) [Compound 4b, 5-(9-Ethyl-9H-carbazol-3-yl)-3-(8-methoxy-2-oxo-2H-chromen-3-yl)-4,5-dihydro-1H-pyrazole-1-carboxamide]",22.5 ± 2.15 µM,29.8 ± 1.85 µM,
"O=c1[nH]cc(F)c(=O)[nH]1 [5-Fluorouracil, reference compound]",8.36 ± 0.45 µM,55.7 ± 2.1 µM,
"CCn1c2ccccc2c2cc(C3CC(c4cc5c(ccc6ccccc65)oc4=O)=NN3c3cccc(Cl)c3)ccc21 (stereo not drawn) [Compound 7c, 2-(1-(3-Chlorophenyl)-5-(9-ethyl-9H-carbazol-3-yl)-4,5-dihydro-1H-pyrazol-3-yl)-3H-benzo[f]chromen-3-one]",20.8 ± 0.27 µM,29 ± 0.84 µM,
"CCn1c2ccccc2c2cc(/C=C/C(=O)c3cc4cccc(OC)c4oc3=O)ccc21 [Compound 3b, (E)-3-(3-(9-Ethyl-9H-carbazol-3-yl)acryloyl)-8-methoxy-2H-chromen-2-one]",103 ± 4.78 µM,119 ± 6.88 µM,
"N.N.[Cl][Pt][Cl] [Cis-platin, reference compound]",,,IC50 (NRK-52E): 12.9 ± 0.4 µM; IC50 (NCI-H520 [2]; [5]): 10.4 ± 1.35 µM; IC50 (HeLa [3]; [5]): 7.75 ± 0.42 µM
"CCn1c2ccccc2c2cc(C3CC(c4cc5cccc(OC)c5oc4=O)=NN3c3ccccc3)ccc21 (stereo not drawn) [Compound 5b, 3-(5-(9-Ethyl-9H-carbazol-3-yl)-1-phenyl-4,5-dihydro-1H-pyrazol-3-yl)-8-methoxy-2H-chromen-2-one]",62.7 ± 1.63 µM,39 ± 0.46 µM,
"CCn1c2ccccc2c2cc(C3CC(c4cc5c(ccc6ccccc65)oc4=O)=NN3C(C)=O)ccc21 (stereo not drawn) [Compound 8c, 2-(1-Acetyl-5-(9-ethyl-9H-carbazol-3-yl)-4,5-dihydro-1H-pyrazol-3-yl)-3H-benzo[f]chromen-3-one]",77.61 ± 0.34 µM,55.9 ± 1.3 µM,
"CCn1c2ccccc2c2cc(/C=C/C(=O)c3cc4ccccc4oc3=O)ccc21 [Compound 3a, (E)-3-(3-(9-Ethyl-9H-carbazol-3-yl)acryloyl)-2H-chromen-2-one]",120 ± 3.78 µM,132 ± 5.16 µM,
"CCn1c2ccccc2c2cc(C3CC(c4cc5ccccc5oc4=O)=NN3C(C)=O)ccc21 (stereo not drawn) [Compound 8a, 3-(1-Acetyl-5-(9-ethyl-9H-carbazol-3-yl)-4,5-dihydro-1H-pyrazol-3-yl)-2H-chromen-2-one]",62.5 ± 1.95 µM,43.2 ± 0.52 µM,
"CCn1c2ccccc2c2cc(C3CC(c4cc5cccc(OC)c5oc4=O)=NN3c3cccc(Cl)c3)ccc21 (stereo not drawn) [Compound 7b, 3-(1-(3-Chlorophenyl)-5-(9-ethyl-9H-carbazol-3-yl)-4,5-dihydro-1H-pyrazol-3-yl)-8-methoxy-2H-chromen-2-one]",9.13 ± 0.08 µM,11.4 ± 0.24 µM,"apoptotic cells, HeLa (HeLa [1]): 24%; apoptotic cell death, NCI-H520 (NCI-H520 [4]): 16.10%"
"CCn1c2ccccc2c2cc(C3CC(c4cc5cccc(OC)c5oc4=O)=NN3C(C)=O)ccc21 (stereo not drawn) [Compound 8b, 3-(1-Acetyl-5-(9-ethyl-9H-carbazol-3-yl)-4,5-dihydro-1H-pyrazol-3-yl)-8-methoxy-2H-chromen-2-one]",54.7 ± 0.65 µM,76.8 ± 1.45 µM,
"CCn1c2ccccc2c2cc(C3CC(c4cc5ccccc5oc4=O)=NN3c3ccc(C)cc3)ccc21 (stereo not drawn) [Compound 6a, 3-(5-(9-Ethyl-9H-carbazol-3-yl)-1-(p-tolyl)-4,5-dihydro-1H-pyrazol-3-yl)-2H-chromen-2-one]",38.3 ± 0.78 µM,67 ± 1.87 µM,
"CCn1c2ccccc2c2cc(C3CC(c4cc5c(ccc6ccccc65)oc4=O)=NN3c3ccccc3)ccc21 (stereo not drawn) [Compound 5c, 2-(5-(9-Ethyl-9H-carbazol-3-yl)-1-phenyl-4,5-dihydro-1H-pyrazol-3-yl)-3H-benzo[f] chromen-3-one]",83.6 ± 1.2 µM,55 ± 0.96 µM,
"CCn1c2ccccc2c2cc(C3CC(c4cc5c(ccc6ccccc65)oc4=O)=NN3C(N)=O)ccc21 (stereo not drawn) [Compound 4c, 5-(9-Ethyl-9H-carbazol-3-yl)-3-(3-oxo-3H-benzo[f]chromen-2-yl)-4,5-dihydro-1H-pyrazole-1-carboxamide]",55.6 ± 1.93 µM,43.5 ± 1.02 µM,
